Key:
[1] = molecular target: dSAMTOR (WT, full-length) (Drosophila melanogaster, UniProt Q9W138); assay: ITC ligand binding, WT dSAMTOR; settings: ITC, 25°C, WT dSAMTOR
Summary of the method: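 Full-length dSAMTOR was expressed as His6-SUMO fusion in E. coli BL21 (DE3), Ni-NTA purified, tag-cleaved, then gel-filtered into 10 mM Hepes pH 7.5, 150 mM NaCl, 1 mM DTT. ITC ran at 25°C: 20 × 2 µl injections of 1 mM SAM or SAH into 0.2 mM protein, discarding an initial 0.8 µl injection, with a buffer background titration. Single-site nonlinear least-squares fit gave ΔH, n and Kd.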

[2] = molecular target: T1, hSAMTOR (WT) interaction with GATOR1-KICSTOR (Homo sapiens, UniProt Q1RMZ1); settings: previous cell biology data; cited from earlier work
T1 sequence (Q1RMZ1 1-405): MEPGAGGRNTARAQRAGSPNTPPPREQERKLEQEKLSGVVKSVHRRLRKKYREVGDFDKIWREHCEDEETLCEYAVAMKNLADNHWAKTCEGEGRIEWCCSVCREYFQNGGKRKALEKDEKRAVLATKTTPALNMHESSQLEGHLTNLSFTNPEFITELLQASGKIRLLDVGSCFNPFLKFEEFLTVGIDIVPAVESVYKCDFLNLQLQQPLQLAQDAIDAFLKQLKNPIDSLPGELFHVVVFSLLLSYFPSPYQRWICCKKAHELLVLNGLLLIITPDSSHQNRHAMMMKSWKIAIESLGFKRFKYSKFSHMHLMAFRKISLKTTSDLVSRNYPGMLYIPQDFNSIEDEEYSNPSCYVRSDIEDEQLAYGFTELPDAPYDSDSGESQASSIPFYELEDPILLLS

[3] = molecular target: V66W/E67P mutant dSAMTOR (Drosophila melanogaster, UniProt Q9W138, E67P/V66W); assay: ITC ligand binding, V66W/E67P dSAMTOR; settings: ITC, 25°C, V66W/E67P dSAMTOR
Summary of the method: (§1)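 Tag-free dSAMTOR, expressed as His6-SUMO fusion in E. coli BL21(DE3), purified by Ni-NTA and gel filtration into 10 mM Hepes pH 7.5, 150 mM NaCl, 1 mM DTT. At 25°C, 1 mM SAM or SAH was titrated into 0.2 mM protein over 20 injections, with a background titration into buffer. Single-site fit gave Kd, ΔH and n; ΔG and ΔS were calculated. Runs: three for measurable binding, two for undetectable binding.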

[4] = molecular target: L151A mutant dSAMTOR (Drosophila melanogaster, UniProt Q9W138, L151A); assay: ITC ligand binding, L151A dSAMTOR; settings: 25°C, ND = not detected
Summary of the method: as §1

[5] = molecular target: L163A mutant dSAMTOR (Drosophila melanogaster, UniProt Q9W138, F163A); assay: ITC ligand binding, L163A dSAMTOR; settings: 25°C, L163A dSAMTOR (text b27: F163A), ND = not detected
Summary of the method: as §1

[6] = molecular target: D162A mutant dSAMTOR (Drosophila melanogaster, UniProt Q9W138, D162A); assay: ITC ligand binding, D162A dSAMTOR; settings: 25°C, ND = not detected
Summary of the method: as §1

[7] = molecular target: L197A mutant dSAMTOR (Drosophila melanogaster, UniProt Q9W138, L197A); assay: ITC ligand binding, L197A dSAMTOR; settings: 25°C, ND = not detected
Summary of the method: as §1

[8] = molecular target: N-terminal truncated dSAMTOR (Δ1-64) (Drosophila melanogaster, UniProt Q9W138); assay: ITC ligand binding, Δ1-64 dSAMTOR; settings: ITC, 25°C, Δ1-64 dSAMTOR
Summary of the method: as §1

[9] = molecular target: Y201A mutant dSAMTOR (Drosophila melanogaster, UniProt Q9W138, Y201A); assay: ITC ligand binding, Y201A dSAMTOR
Summary of the method: as §1

[10] = molecular target: hSAMTOR; settings: read-out: dissociation constant (Kd); cited from earlier work
[11] = molecular target: D150A mutant dSAMTOR (Drosophila melanogaster, UniProt Q9W138, D150A); assay: ITC ligand binding, D150A dSAMTOR; settings: 25°C, ND = not detected
Summary of the method: as §1

[12] = molecular target: M202A mutant dSAMTOR (Drosophila melanogaster, UniProt Q9W138, M202A); assay: ITC ligand binding, M202A dSAMTOR; settings: 25°C, ND = not detected
Summary of the method: as §1

[13] = molecular target: R73A mutant dSAMTOR (Drosophila melanogaster, UniProt Q9W138, R73A); assay: ITC ligand binding, R73A dSAMTOR; settings: 25°C, ND = not detected
Summary of the method: as §1

[14] = molecular target: F135A mutant dSAMTOR (Drosophila melanogaster, UniProt Q9W138, F135A); assay: ITC ligand binding, F135A dSAMTOR; settings: ITC
Summary of the method: as §1

Chain of Y201A mutant dSAMTOR (Q9W138 whole entry Y201A): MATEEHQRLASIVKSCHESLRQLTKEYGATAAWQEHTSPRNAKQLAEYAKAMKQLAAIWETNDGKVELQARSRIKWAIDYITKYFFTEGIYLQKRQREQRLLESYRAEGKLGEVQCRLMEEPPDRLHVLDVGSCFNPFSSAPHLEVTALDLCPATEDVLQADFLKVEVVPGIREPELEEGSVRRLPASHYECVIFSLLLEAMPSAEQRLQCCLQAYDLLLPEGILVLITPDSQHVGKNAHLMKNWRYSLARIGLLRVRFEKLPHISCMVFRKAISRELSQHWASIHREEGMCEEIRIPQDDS
Chain of V66W/E67P mutant dSAMTOR (Q9W138 whole entry V66W/E67P, the tested form may be a part): as the sequence (Q9W138 whole entry Y201A) above, with V66W, E67P, A201Y counted along it
Chain of dSAMTOR (WT, full-length) (Q9W138 whole entry, the tested form may be a part): as the sequence (Q9W138 whole entry Y201A) above, with A201Y counted along it
Chain of F135A mutant dSAMTOR (Q9W138 whole entry F135A): as the sequence (Q9W138 whole entry Y201A) above, with F135A, A201Y counted along it
Chain of N-terminal truncated dSAMTOR (Δ1-64) (Q9W138 65-302, stated change not applied): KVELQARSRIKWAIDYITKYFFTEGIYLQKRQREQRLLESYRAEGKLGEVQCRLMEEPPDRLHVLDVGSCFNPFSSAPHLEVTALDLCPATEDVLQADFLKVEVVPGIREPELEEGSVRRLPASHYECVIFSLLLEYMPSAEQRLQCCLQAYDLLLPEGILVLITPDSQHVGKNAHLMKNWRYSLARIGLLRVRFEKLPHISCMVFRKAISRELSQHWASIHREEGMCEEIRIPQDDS
Chain of L197A mutant dSAMTOR (Q9W138 whole entry L197A): as the sequence (Q9W138 whole entry Y201A) above, with L197A, A201Y counted along it
Chain of L151A mutant dSAMTOR (Q9W138 whole entry L151A): as the sequence (Q9W138 whole entry Y201A) above, with L151A, A201Y counted along it
Chain of M202A mutant dSAMTOR (Q9W138 whole entry M202A): as the sequence (Q9W138 whole entry Y201A) above, with A201Y, M202A counted along it
Chain of R73A mutant dSAMTOR (Q9W138 whole entry R73A): as the sequence (Q9W138 whole entry Y201A) above, with R73A, A201Y counted along it
Chain of D162A mutant dSAMTOR (Q9W138 whole entry D162A): as the sequence (Q9W138 whole entry Y201A) above, with D162A, A201Y counted along it
Chain of D150A mutant dSAMTOR (Q9W138 whole entry D150A): as the sequence (Q9W138 whole entry Y201A) above, with D150A, A201Y counted along it
Chain of L163A mutant dSAMTOR (Q9W138 whole entry F163A): as the sequence (Q9W138 whole entry Y201A) above, with F163A, A201Y counted along it

Question: Which Kd [1] does the source give for `CSCC[C@H](N)C(=O)O` [methionine] here?
Answer: The Kd was “no measurable binding”.

Question: Which Kd [1] does the source give for `Nc1ncnc2c1ncn2[C@@H]1O[C@H](CO)[C@@H](O)[C@H]1O` [adenosine] here?
Answer: Its Kd is “no measurable binding”.

Question: Which results are given for `Nc1ncnc2c1ncn2[C@@H]1O[C@H](CSCC[C@H](N)C(=O)O)[C@@H](O)[C@H]1O` [SAH, S-adenosyl-L-homocysteine]?
Answer: effect of ligand binding on interaction of hSAMTOR with GATOR1-KICSTOR [2]: can disrupt the interaction of hSAMTOR with GATOR1-KICSTOR; Kd [3]: 11.3 ± 0.37 µM; n value [3]: 1.02 ± 0.02; ΔH [3]: -5.09 ± 0.12 kcal/mol; Kd [4]: completely abolish SAH binding; Kd [5]: completely abolish SAH binding; Kd [6]: completely abolish SAH binding; Kd [7]: completely abolish SAH binding; Kd [8]: 13.1 ± 0.8 µM; TΔS [8]: -8.08 kcal/mol; n value [8]: 0.67 ± 0.04; ΔH [8]: -14.70 ± 1.05 kcal/mol; Kd ([9]; 25°C, Y201A dSAMTOR): 67.3 ± 6.03 µM; TΔS ([9]; 25°C, Y201A dSAMTOR): 2.80 kcal/mol; n value ([9]; 25°C, Y201A dSAMTOR): 0.74 ± 0.02; ΔH ([9]; 25°C, Y201A dSAMTOR): -2.89 ± 0.17 kcal/mol; decrease of binding affinity compared to the WT dSAMTOR ([9]; Y201A vs WT dSAMTOR): 7.7 fold; Kd [1]: 8.7 ± 0.92 µM; TΔS [1]: -2.99 kcal/mol; n value [1]: 0.81 ± 0.09; ΔH [1]: -9.94 ± 1.48 kcal/mol; Kd [10]: 4.6 µM; Kd [11]: completely abolish SAH binding; Kd [12]: completely abolish SAH binding; Kd [13]: completely abolish SAH binding; increase of binding affinity compared to the WT dSAMTOR ([14]; F135A vs WT dSAMTOR): < 2 fold; Kd ([14]; 25°C, F135A dSAMTOR): 4.76 ± 0.71 µM; TΔS ([14]; 25°C, F135A dSAMTOR): -1.26 kcal/mol; n value ([14]; 25°C, F135A dSAMTOR): 0.80 ± 0.02; ΔH ([14]; 25°C, F135A dSAMTOR): -8.52 ± 0.51 kcal/mol
